Data from ChEMBL document CHEMBL4811293, “Novel irreversible covalent BTK inhibitors discovered using DNA-encoded chemistry” (Bioorg Med Chem, 2021).
Square brackets hold non-standard residues; d marks the D form. Peptide text beside a SMILES is read from it. * marks the point of attachment. Oic = O=C(O)[C@@H]1C[C@@H]2CCCC[C@@H]2N1; Phe(4-CN) = N#Cc1ccc(C[C@H](N)C(=O)O)cc1; Acryloyl = C=CC(=O)*

What was measured:
[1] = target: T1, Tyrosine-protein kinase BTK (Homo sapiens, UniProt Q06187); assay: Inhibition of recombinant human N-terminal His-tagged BTK expressed in baculovirus infected in Sf9 cells assessed as inhibitory constant incubated for 1 hr by TR-FRET assay
Summary of the method: (§1)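 Proteros reporter displacement assay. BTK is preincubated with a Cy5-labelled ATP-competitive probe, then unlabelled competitor is added and signal recorded over 1 h, in technical triplicates. Data normalized to high and low controls at each time point. IC50 is apparent after 1 h. kobs comes from a mono-exponential decay fit excluding the first point, and is refit as kobs = kinact·[I]/(KI+[I]) to give kinact, KI and kinact/KI.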

[2] = target: T1, Tyrosine-protein kinase BTK; assay: Inhibition of recombinant human N-terminal His-tagged BTK expressed in baculovirus infected in Sf9 cells assessed as inactivation constant incubated for 1 hr by TR-FRET assay; summary of the method: as §1
[3] = target: Tyrosine-protein kinase BTK (Homo sapiens, UniProt Q06187, C481S); assay: Inhibition of recombinant human N-terminal His-tagged BTK C481S mutant expressed in baculovirus infected in Sf9 cells incubated for 1 hr by TR-FRET assay
Summary of the method: (§2)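 Proteros reporter displacement assay: enzyme pre-incubated with Cy5-labelled ATP-competitive kinase inhibitor probe, then unlabeled competitor added. Signal recorded for 1 hour and normalized at each time-point to high (enzyme + probe, no competitor) and low (enzyme, no probe, with competitor) controls. Technical triplicates.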

[4] = target: T1, Tyrosine-protein kinase BTK; assay: Inhibition of recombinant human N-terminal His-tagged BTK expressed in baculovirus infected in Sf9 cells incubated for 1 hr by TR-FRET assay; summary of the method: as §1
[5] = target: T1, Tyrosine-protein kinase BTK; assay: Inhibition of recombinant human N-terminal His-tagged BTK expressed in baculovirus infected in Sf9 cells assessed as ratio of inactivation constant to inhibitory constant incubated for 1 hr by TR-FRET assay; summary of the method: as §1
[6] = target: T1, Tyrosine-protein kinase BTK; assay: Binding affinity to BTK (unknown origin) by mass spectrometry analysis relative to control; parameters: concentration or dose not given beside the values
Summary of the method: (§3)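 Wild-type or C481S BTK incubated with compound for one hour. Samples diluted to 0.1 mg/ml protein in 5% acetonitrile/0.1% formic acid, then reversed-phase C4 LC (80 °C, acetonitrile/0.1% FA gradient, UV 214 and 280 nm) coupled to positive-mode ESI-MS for intact mass. Adduct read as the mass shift versus BTK alone.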

[7] = test system: Tyrosine-protein kinase BTK (Homo sapiens), Q06187 [C481S]; assay: Binding affinity to BTK C481S mutant (unknown origin) by mass spectrometry analysis relative to control; parameters: concentration or dose not given beside the values; summary of the method: as §3
[8] = test system: Tyrosine-protein kinase BTK (Homo sapiens), Q06187 [C481S]; assay: Binding affinity to recombinant human BTK C481S mutant (389 to 659 residues) expressed in insect cells assessed as change in melting temperature at 50 uM incubated for 120 mins by thermal shift assay
Summary of the method: (§4)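 BTK (389-659), wild-type or C481S, at 5 μM with 50 μM compound for 120 min at room temperature in 20 mM HEPES pH 8.0, 0.5 mM TCEP, 150 mM NaCl, 0.01% Tween20, 0.5% DMSO. nanoDSF with a 20–95 °C ramp at 2.5 °C/min, tryptophan 350/330 nm ratio. Tm taken from the first-derivative maximum, three technical replicates. ΔTm is Tm with compound minus apo Tm.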

[9] = test system: Tyrosine-protein kinase BTK (Homo sapiens), Q06187 [C481S]; assay: Inhibition of recombinant human N-terminal His-tagged BTK C481S mutant expressed in baculovirus infected in Sf9 cells assessed as residence time incubated for 1 hr by TR-FRET assay; summary of the method: as §2
[10] = target: T1, Tyrosine-protein kinase BTK; assay: Binding affinity to recombinant human BTK (389 to 659 residues) expressed in insect cells assessed as change in melting temperature at 50 uM incubated for 120 mins by thermal shift assay; summary of the method: as §4
[11] = target: T1, Tyrosine-protein kinase BTK; assay: Inhibition of recombinant wild type human N-terminal His-tagged BTK expressed in baculovirus infected in Sf9 cells assessed as residence time incubated for 1 hr by TR-FRET assay; summary of the method: as §2

Chain of Tyrosine-protein kinase BTK (Homo sapiens, UniProt Q06187, C481S) (Q06187 2-659 C481S limits assumed): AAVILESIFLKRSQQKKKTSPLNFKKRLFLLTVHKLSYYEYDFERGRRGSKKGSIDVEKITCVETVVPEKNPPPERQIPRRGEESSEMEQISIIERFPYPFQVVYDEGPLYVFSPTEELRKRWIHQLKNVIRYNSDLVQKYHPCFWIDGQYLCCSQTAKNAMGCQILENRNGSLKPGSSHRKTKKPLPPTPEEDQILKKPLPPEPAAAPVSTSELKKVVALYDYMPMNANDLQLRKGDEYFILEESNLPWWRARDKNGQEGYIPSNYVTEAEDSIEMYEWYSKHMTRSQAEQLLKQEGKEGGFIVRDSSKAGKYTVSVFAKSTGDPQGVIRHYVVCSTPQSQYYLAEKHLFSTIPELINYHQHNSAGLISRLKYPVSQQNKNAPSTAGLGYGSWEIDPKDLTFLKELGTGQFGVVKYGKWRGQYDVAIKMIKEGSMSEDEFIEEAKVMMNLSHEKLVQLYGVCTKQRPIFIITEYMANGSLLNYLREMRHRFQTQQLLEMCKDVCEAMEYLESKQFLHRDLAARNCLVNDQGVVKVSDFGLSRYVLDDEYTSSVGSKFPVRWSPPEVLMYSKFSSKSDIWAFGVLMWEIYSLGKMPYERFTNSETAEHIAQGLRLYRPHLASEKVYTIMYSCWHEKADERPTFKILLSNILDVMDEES
Chain of Tyrosine-protein kinase BTK (Homo sapiens), Q06187 [C481S] (Q06187 whole entry C481S, the tested form may be a part): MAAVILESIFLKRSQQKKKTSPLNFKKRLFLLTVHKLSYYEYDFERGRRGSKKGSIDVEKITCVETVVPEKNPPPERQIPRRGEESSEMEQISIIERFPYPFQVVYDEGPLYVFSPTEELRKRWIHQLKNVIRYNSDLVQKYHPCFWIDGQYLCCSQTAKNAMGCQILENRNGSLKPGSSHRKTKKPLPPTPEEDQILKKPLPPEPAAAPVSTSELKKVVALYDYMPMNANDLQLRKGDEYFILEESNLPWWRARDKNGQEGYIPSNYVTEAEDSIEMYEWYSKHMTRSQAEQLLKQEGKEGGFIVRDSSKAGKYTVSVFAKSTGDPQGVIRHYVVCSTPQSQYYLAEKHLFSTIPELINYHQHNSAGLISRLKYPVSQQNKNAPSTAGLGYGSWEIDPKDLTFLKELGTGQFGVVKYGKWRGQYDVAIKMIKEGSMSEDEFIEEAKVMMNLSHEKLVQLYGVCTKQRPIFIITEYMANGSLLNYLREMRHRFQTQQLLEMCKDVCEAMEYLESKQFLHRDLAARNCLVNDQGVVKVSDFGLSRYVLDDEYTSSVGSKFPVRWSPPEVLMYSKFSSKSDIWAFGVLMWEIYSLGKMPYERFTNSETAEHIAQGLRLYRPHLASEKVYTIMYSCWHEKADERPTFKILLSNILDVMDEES
T1 sequence (Q06187 whole entry): as the sequence (Q06187 whole entry C481S, the tested form may be a part) above, with S481C counted along it

SMILES | Ki [1] | Kinact [2] | IC50 [3] | IC50 [4] | Ratio [5] | Activity [6] | Activity [7] | ΔTm [8] | TIME [9] | ΔTm [10] | TIME [11]
CNC(=O)[C@H]1Cc2c([nH]c3ccccc23)CN1C(=O)C[C@@H](Cc1cccc(F)c1)NC(=O)C1CO1 (stereo partly specified) | 9270 nM | 1.54 10^-2/s | > 59200 nM | 232 nM | 1660 s⁻¹ M⁻¹ | – | – | – | – | – | –
C=CC(=O)N1[C@H](C(=O)N[C@@H](Cc2ccc(C#N)cc2)C(=O)NC)C[C@@H]2CCCC[C@@H]21 (Acryloyl-[Oic]-[Phe(4-CN)]-NHMe) | – | – | > 59200 nM | 36400 nM | – | 94.4% | 0% | – | – | – | –
CNC(=O)[C@H]1Cc2c([nH]c3ccccc23)CN1C(=O)c1occc1CNc1ccc2nccnc2c1 | – | – | 3.04 nM | 3.78 nM | – | 0% | 0% | 13.4 °C | 0.367 h | 13.2 °C | 0.15 h
CNC(=O)[C@@H](Cc1ccc(C#N)cc1)NC(=O)[C@@H](NC(=O)[C@@H]1CO1)c1ccccc1 | 1930 nM | 9.41 10^-3/s | > 59200 nM | 84.2 nM | 4880 s⁻¹ M⁻¹ | 95.2% | 0% | -0.15 °C | – | 6.36 °C | –
CNC(=O)[C@@H](Cc1ccc(C#N)cc1)NC(=O)[C@@H](NC(=O)[C@]1(C)CO1)[C@@H](C)OC(C)(C)C | 1250 nM | 8.22 10^-3/s | > 59200 nM | 58.1 nM | 6580 s⁻¹ M⁻¹ | 92.3% | 0% | 0.23 °C | – | 4.51 °C | –
C=CC(=O)N1CCC[C@H](CC(=O)N2Cc3[nH]c4ccccc4c3C[C@@H]2C(=O)NC)C1 | – | – | > 59200 nM | 4760 nM | 59.2 s⁻¹ M⁻¹ | 97.9% | 0% | 0.1 °C | – | 6.55 °C | –
CNC(=O)[C@H]1Cc2c([nH]c3ccccc23)CN1C(=O)[C@@H](Cc1ccccc1)NC(=O)c1c[nH]c(C(N)=O)c1 | – | – | 56.2 nM | 22.7 nM | – | – | – | – | 0.233 h | – | 0.567 h
